# From ChEMBL document CHEMBL5724801, “EUbOPEN Chemogenomics Library - Multiplex” (2024)
# Where “and” joins values, the source holds several entries; their conditions need not be identical. Identical values can stand only once.
# Tested on: U2OS
# Assay: Multiplex assay against U2OS
# Format: toxicity, cell-based
# Details: human
# Outline: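 At seeding, live cells were stained with Hoechst33342, BioTracker Green Microtubule Cytoskeleton Dye, MitoTracker Red and Annexin V Alexa Fluor 680. After compound addition they were imaged on a CQ1 microscope at 37°C and 5% CO2, and CellPathfinder machine-learning gating sorted them into Hoechst high-intensity objects or normal cells, with normal cells further split into healthy, pyknosed or fragmented nuclei and pyknosed cells into mitotic or apoptotic. Tubulin, mitochondrial-mass and membrane-permeability phenotypes are given as per cents of cells with healthy nuclei.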
# [1] = 12 h, 1 µM, compound concentration 1 uM
# [2] = 12 h, 10 µM, compound concentration 10 uM
# [3] = 24 h, 1 µM, compound concentration 1 uM
# [4] = 24 h, 10 µM, compound concentration 10 uM
# [5] = 48 h, 1 µM, compound concentration 1 uM
# [6] = 48 h, 10 µM, compound concentration 10 uM
smiles,measurement,setting,value
Cc1sc2c(c1C)C(c1ccc(Cl)cc1)=N[C@H](CC(=O)OC(C)(C)C)c1nnc(C)n1-2,Population Apoptotic (%),[1],81% and 71%
same,Population Fragmented Nuclei (%),[1],28% and 16%
same,Population Healthy Nuclei (%),[1],63% and 77%
same,Population Hoechst High Intensity Objects (%),[1],2% and 4%
same,Population Membrane Permeable-Phenotype (%),[1],7%
same,Population Mitochondria Different-Phenotype (%),[1],4% and 2%
same,Population Mitotic Cells (%),[1],18% and 28%
same,Population Normal (%),[1],97% and 95%
same,Population Pyknosed Nuclei (%),[1],8% and 6%
same,Population Tubulin-Different-Phenotype (%),[1],4%
same,Total Cell Count,[1],256 and 120
same,Population Apoptotic (%),[2],51% and 90%
same,Population Fragmented Nuclei (%),[2],32% and 22%
same,Population Healthy Nuclei (%),[2],56% and 68%
same,Population Hoechst High Intensity Objects (%),[2],2% and 0%
same,Population Mitochondria Different-Phenotype (%),[2],35% and 24%
same,Population Normal (%),[2],97% and 100%
same,Population Pyknosed Nuclei (%),[2],11% and 8%
same,Total Cell Count,[2],240 and 118
same,Population Apoptotic (%),[3],77% and 75%
same,Population Fragmented Nuclei (%),[3],22% and 20%
same,Population Healthy Nuclei (%),[3],69% and 70%
same,Population Hoechst High Intensity Objects (%),[3],0% and 3%
same,Population Membrane Permeable-Phenotype (%),[3],5%
same,Population Mitochondria Different-Phenotype (%),[3],1% and 2%
same,Population Mitotic Cells (%),[3],22% and 25%
same,Population Normal (%),[3],99% and 96%
same,Population Pyknosed Nuclei (%),[3],7% and 8%
same,Population Tubulin-Different-Phenotype (%),[3],1% and 2%
same,Total Cell Count,[3],280 and 149
same,Population Apoptotic (%),[4],83% and 76%
same,Population Fragmented Nuclei (%),[4],29% and 24%
same,Population Healthy Nuclei (%),[4],57% and 65%
same,Population Hoechst High Intensity Objects (%),[4],2% and 0%
same,Population Membrane Permeable-Phenotype (%),[4],17% and 7%
same,Population Mitochondria Different-Phenotype (%),[4],17% and 25%
same,Population Mitotic Cells (%),[4],16% and 23%
same,Population Normal (%),[4],97% and 99%
same,Population Pyknosed Nuclei (%),[4],13% and 10%
same,Population Tubulin-Different-Phenotype (%),[4],8% and 3%
same,Total Cell Count,[4],280 and 130
same,Population Apoptotic (%),[5],77% and 96%
same,Population Fragmented Nuclei (%),[5],20% and 21%
same,Population Healthy Nuclei (%),[5],72% and 64%
same,Population Hoechst High Intensity Objects (%),[5],1% and 3%
same,Population Membrane Permeable-Phenotype (%),[5],5% and 7%
same,Population Mitochondria Different-Phenotype (%),[5],2% and 7%
same,Population Normal (%),[5],98% and 96%
same,Population Pyknosed Nuclei (%),[5],6% and 14%
same,Population Tubulin-Different-Phenotype (%),[5],2% and 5%
same,Total Cell Count,[5],415 and 228
same,Population Apoptotic (%),[6],86% and 89%
same,Population Fragmented Nuclei (%),[6],23% and 20%
same,Population Healthy Nuclei (%),[6],57% and 68%
same,Population Hoechst High Intensity Objects (%),[6],2% and 1%
same,Population Membrane Permeable-Phenotype (%),[6],11%
same,Population Mitochondria Different-Phenotype (%),[6],7% and 8%
same,Population Mitotic Cells (%),[6],13% and 10%
same,Population Normal (%),[6],97% and 98%
same,Population Pyknosed Nuclei (%),[6],18% and 11%
same,Population Tubulin-Different-Phenotype (%),[6],5% and 3%
same,Total Cell Count,[6],342 and 174
CN(C)CCOc1ccc(/C(=C(/CCCO)c2ccccc2)c2ccc(O)cc2)cc1,Population Apoptotic (%),[1],43.75% and 21.88%
same,Population Fragmented Nuclei (%),[1],1.53% and 1.8%
same,Population Healthy Nuclei (%),[1],90.31% and 79.04%
same,Population Hoechst High Intensity Objects (%),[1],0%
same,Population Membrane Permeable-Phenotype (%),[1],2.26% and 4.55%
same,Population Mitotic Cells (%),[1],56.25% and 78.12%
same,Population Normal (%),[1],100%
same,Population Pyknosed Nuclei (%),[1],8.16% and 19.16%
same,Population Tubulin-Different-Phenotype (%),[1],2.54% and 2.27%
same,Total Cell Count,[1],392 and 167
same,Population Apoptotic (%),[2],30.43% and 23.08%
same,Population Fragmented Nuclei (%),[2],2.02% and 2.16%
same,Population Healthy Nuclei (%),[2],71.39% and 69.78%
same,Population Hoechst High Intensity Objects (%),[2],0%
same,Population Membrane Permeable-Phenotype (%),[2],13.77% and 36.08%
same,Population Mitotic Cells (%),[2],69.57% and 76.92%
same,Population Normal (%),[2],100%
same,Population Pyknosed Nuclei (%),[2],26.59% and 28.06%
same,Population Tubulin-Different-Phenotype (%),[2],60.73% and 38.14%
same,Total Cell Count,[2],346 and 139
same,Population Apoptotic (%),[3],35.85% and 30.56%
same,Population Fragmented Nuclei (%),[3],0.75% and 3.24%
same,Population Healthy Nuclei (%),[3],89.35% and 80.09%
same,Population Hoechst High Intensity Objects (%),[3],0%
same,Population Membrane Permeable-Phenotype (%),[3],0.63% and 4.05%
same,Population Mitotic Cells (%),[3],64.15% and 69.44%
same,Population Normal (%),[3],100%
same,Population Pyknosed Nuclei (%),[3],9.91% and 16.67%
same,Population Tubulin-Different-Phenotype (%),[3],1.67% and 1.16%
same,Total Cell Count,[3],535 and 216
same,Population Apoptotic (%),[4],44.63% and 34.25%
same,Population Fragmented Nuclei (%),[4],2.92% and 1.89%
same,Population Healthy Nuclei (%),[4],67.64% and 52.2%
same,Population Hoechst High Intensity Objects (%),[4],0%
same,Population Membrane Permeable-Phenotype (%),[4],12.23% and 26.51%
same,Population Mitotic Cells (%),[4],55.37% and 65.75%
same,Population Normal (%),[4],100%
same,Population Pyknosed Nuclei (%),[4],29.44% and 45.91%
same,Population Tubulin-Different-Phenotype (%),[4],51.08% and 46.99%
same,Total Cell Count,[4],411 and 159
same,Population Apoptotic (%),[5],42.71% and 56.25%
same,Population Fragmented Nuclei (%),[5],2% and 2.61%
same,Population Healthy Nuclei (%),[5],87.88% and 81.7%
same,Population Hoechst High Intensity Objects (%),[5],0.11% and 0%
same,Population Membrane Permeable-Phenotype (%),[5],1.2% and 2%
same,Population Mitotic Cells (%),[5],57.29% and 43.75%
same,Population Normal (%),[5],99.89% and 100%
same,Population Pyknosed Nuclei (%),[5],10.12% and 15.69%
same,Population Tubulin-Different-Phenotype (%),[5],2.28% and 1.6%
same,Population Apoptotic (%),[6],54.89% and 66.67%
same,Population Fragmented Nuclei (%),[6],4.64% and 2.86%
same,Population Healthy Nuclei (%),[6],74.08% and 49.14%
same,Population Hoechst High Intensity Objects (%),[6],0%
same,Population Mitotic Cells (%),[6],45.11% and 33.33%
same,Population Normal (%),[6],100%
same,Population Pyknosed Nuclei (%),[6],21.28% and 48%
same,Population Tubulin-Different-Phenotype (%),[6],26.13% and 55.81%
CC(C)(C)c1ccc(CSc2cnn(C(C)(C)C)c(=O)c2Cl)cc1 [PYRIDABEN],Population Apoptotic (%),[1],79% and 63%
same,Population Fragmented Nuclei (%),[1],28% and 11%
same,Population Healthy Nuclei (%),[1],61% and 81%
same,Population Hoechst High Intensity Objects (%),[1],3% and 0%
same,Population Membrane Permeable-Phenotype (%),[1],3% and 4%
same,Population Mitochondria Different-Phenotype (%),[1],1%
same,Population Mitotic Cells (%),[1],20% and 36%
same,Population Normal (%),[1],97% and 99%
same,Population Pyknosed Nuclei (%),[1],9% and 7%
same,Population Tubulin-Different-Phenotype (%),[1],2% and 3%
same,Total Cell Count,[1],267 and 152
same,Population Apoptotic (%),[2],83% and 87%
same,Population Fragmented Nuclei (%),[2],28% and 15%
same,Population Healthy Nuclei (%),[2],57% and 73%
same,Population Hoechst High Intensity Objects (%),[2],1% and 0%
same,Population Membrane Permeable-Phenotype (%),[2],5%
same,Population Mitochondria Different-Phenotype (%),[2],5% and 2%
same,Population Mitotic Cells (%),[2],16% and 12%
same,Population Normal (%),[2],98% and 100%
same,Population Pyknosed Nuclei (%),[2],14% and 11%
same,Population Tubulin-Different-Phenotype (%),[2],3% and 2%
same,Total Cell Count,[2],209 and 141
same,Population Apoptotic (%),[3],83% and 100%
same,Population Fragmented Nuclei (%),[3],28% and 19%
same,Population Healthy Nuclei (%),[3],58% and 75%
same,Population Hoechst High Intensity Objects (%),[3],1% and 2%
same,Population Membrane Permeable-Phenotype (%),[3],4% and 3%
same,Population Mitochondria Different-Phenotype (%),[3],1%
same,Population Mitotic Cells (%),[3],16% and 0%
same,Population Normal (%),[3],98% and 97%
same,Population Pyknosed Nuclei (%),[3],13% and 5%
same,Population Tubulin-Different-Phenotype (%),[3],1%
same,Total Cell Count,[3],286 and 186
same,Population Apoptotic (%),[4],80%
same,Population Fragmented Nuclei (%),[4],22% and 19%
same,Population Healthy Nuclei (%),[4],61% and 68%
same,Population Hoechst High Intensity Objects (%),[4],2% and 1%
same,Population Membrane Permeable-Phenotype (%),[4],8% and 6%
same,Population Mitochondria Different-Phenotype (%),[4],3% and 1%
same,Population Mitotic Cells (%),[4],19% and 20%
same,Population Normal (%),[4],97% and 98%
same,Population Pyknosed Nuclei (%),[4],15% and 12%
same,Population Tubulin-Different-Phenotype (%),[4],6% and 2%
same,Total Cell Count,[4],234 and 167
same,Population Apoptotic (%),[5],76% and 84%
same,Population Fragmented Nuclei (%),[5],26% and 19%
same,Population Healthy Nuclei (%),[5],63% and 70%
same,Population Hoechst High Intensity Objects (%),[5],3% and 6%
same,Population Membrane Permeable-Phenotype (%),[5],6% and 5%
same,Population Mitochondria Different-Phenotype (%),[5],3%
same,Population Mitotic Cells (%),[5],23% and 15%
same,Population Normal (%),[5],96% and 93%
same,Population Pyknosed Nuclei (%),[5],9%
same,Population Tubulin-Different-Phenotype (%),[5],3% and 2%
same,Total Cell Count,[5],361 and 212
same,Population Apoptotic (%),[6],90% and 95%
same,Population Fragmented Nuclei (%),[6],20% and 16%
same,Population Healthy Nuclei (%),[6],64% and 70%
same,Population Hoechst High Intensity Objects (%),[6],4% and 3%
same,Population Membrane Permeable-Phenotype (%),[6],9% and 5%
same,Population Mitochondria Different-Phenotype (%),[6],4% and 6%
same,Population Mitotic Cells (%),[6],10% and 4%
same,Population Normal (%),[6],95% and 96%
same,Population Pyknosed Nuclei (%),[6],14% and 13%
same,Population Tubulin-Different-Phenotype (%),[6],6% and 4%
same,Total Cell Count,[6],280 and 191
